Data published in ChEMBL document CHEMBL3046030, “Implementation of bio-fungicides and seed treatment in organic rice cv. KDML 105 farming” (2009).

Tests used:
Format in all cases: functional
Aspergillus niger [1] = assay: Antifungal activity against Aspergillus niger assessed as inhibition of spore germination at 1% after 24 hr by compound microscopy
Aspergillus flavus [2] = assay: Antifungal activity against Aspergillus flavus assessed as mycelial growth inhibition after 96 hr by agar overlay method
Outline: (§1)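 Agar overlay method: plant extract or essential oil was mixed into PDA at 0.10, 0.25, 0.50 and 1.00% v/v. A 5 mm plug from a 7-day culture was placed upside down on each plate and incubated 96 h at 25±2°C. Colony diameter was compared with an untreated control as % inhibition = (C−T)/C×100, using four replicates averaged. IC50 was derived by regression of the concentration–response curve.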

Nigrospora [3] = assay: Antifungal activity against Nigrospora sp. assessed as mycelial growth inhibition at 1% after 96 hr by agar overlay method; outline: as §1
Aspergillus niger [4] = assay: Antifungal activity against Aspergillus niger assessed as inhibition of spore germination at 0.10% after 24 hr by compound microscopy
Fusarium verticillioides [5] = assay: Antifungal activity against Fusarium verticillioides assessed as inhibition of spore germination at 0.10% after 24 hr by compound microscopy
Outline: (§2)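 Spores were raised by growing the fungus 3 days at 25±2°C in aqueous PDA, rinsing the mycelium three times in distilled water, and holding it 2 more days. The suspension was adjusted to about 10^6 cfu/mL by hemacytometer and spread on slides carrying a thin PDA layer. An open watch glass held plant extract or essential oil (0.10–1.00% v/v), or sterile water as control. Slides were sealed in moist dishes for 24 h at 25±2°C. Encysted spores were counted at x100, and % inhibition was calculated against control.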

Bipolaris oryzae [6] = assay: Antifungal activity against Bipolaris oryzae assessed as mycelial growth inhibition after 96 hr by agar overlay method; outline: as §1
Alternaria solani [7] = assay: Antifungal activity against Alternaria solani assessed as inhibition of spore germination at 1% after 24 hr by compound microscopy; outline: as §2
Fusarium verticillioides [8] = assay: Antifungal activity against Fusarium verticillioides assessed as mycelial growth inhibition at 1% after 96 hr by agar overlay method; outline: as §1
Aspergillus flavus [9] = assay: Antifungal activity against Aspergillus flavus assessed as inhibition of spore germination at 1% after 24 hr by compound microscopy
Fusarium verticillioides [10] = assay: Antifungal activity against Fusarium verticillioides assessed as mycelial growth inhibition after 96 hr by agar overlay method; outline: as §1
Aspergillus niger [11] = assay: Antifungal activity against Aspergillus niger assessed as inhibition of spore germination at 0.25% after 24 hr by compound microscopy
Aspergillus flavus [12] = assay: Antifungal activity against Aspergillus flavus assessed as inhibition of spore germination at 0.5% after 24 hr by compound microscopy
Rhizoctonia solani [13] = assay: Antifungal activity against Rhizoctonia solani assessed as mycelial growth inhibition at 1% after 96 hr by agar overlay method
Outline: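 PDA containing plant extract or essential oil (0.10–1.00% v/v) was used for the agar overlay. A 5 mm plug from a 7-day-old R. solani culture was placed upside down, then incubated 96 h at 25±2°C. Colony diameter was measured against a simultaneous untreated control, and inhibition was calculated as [(C−T)/C]×100. Four replicates were averaged.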

Curvularia [14] = assay: Antifungal activity against Curvularia sp. assessed as mycelial growth inhibition after 96 hr by agar overlay method; outline: as §1
Fusarium verticillioides [15] = assay: Antifungal activity against Fusarium verticillioides assessed as inhibition of spore germination at 0.5% after 24 hr by compound microscopy; outline: as §2
Alternaria solani [16] = assay: Antifungal activity against Alternaria solani assessed as inhibition of spore germination at 0.25% after 24 hr by compound microscopy; outline: as §2
Rhizoctonia solani [17] = assay: Antifungal activity against Rhizoctonia solani assessed as inhibition of spore germination at 0.10% after 24 hr by compound microscopy; outline: as §2
Aspergillus flavus [18] = assay: Antifungal activity against Aspergillus flavus assessed as mycelial growth inhibition at 1% after 96 hr by agar overlay method; outline: as §1
Aspergillus flavus [19] = assay: Antifungal activity against Aspergillus flavus assessed as inhibition of spore germination at 0.10% after 24 hr by compound microscopy
Alternaria solani [20] = assay: Antifungal activity against Alternaria solani assessed as inhibition of spore germination at 0.10% after 24 hr by compound microscopy; outline: as §2
Curvularia [21] = assay: Antifungal activity against Curvularia sp. assessed as inhibition of spore germination at 0.25% after 24 hr by compound microscopy
Curvularia [22] = assay: Antifungal activity against Curvularia sp. assessed as mycelial growth inhibition at 1% after 96 hr by agar overlay method; outline: as §1
Fusarium verticillioides [23] = assay: Antifungal activity against Fusarium verticillioides assessed as inhibition of spore germination at 0.25% after 24 hr by compound microscopy; outline: as §2
Aspergillus niger [24] = assay: Antifungal activity against Aspergillus niger assessed as mycelial growth inhibition at 1% after 96 hr by agar overlay method; outline: as §1
Nigrospora [25] = assay: Antifungal activity against Nigrospora sp. assessed as mycelial growth inhibition after 96 hr by agar overlay method; outline: as §1
Fusarium verticillioides [26] = assay: Antifungal activity against Fusarium verticillioides assessed as inhibition of spore germination at 1% after 24 hr by compound microscopy; outline: as §2
Alternaria solani [27] = assay: Antifungal activity against Alternaria solani assessed as inhibition of spore germination at 0.5% after 24 hr by compound microscopy; outline: as §2
Rhizoctonia solani [28] = assay: Antifungal activity against Rhizoctonia solani assessed as mycelial growth inhibition after 96 hr by agar overlay method
Outline: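 Agar overlay on PDA with extract or oil at 0.10, 0.25, 0.50 and 1.00% v/v. A 5 mm plug from a 7-day R. solani culture was incubated 96 h at 25±2°C, colony diameter was measured, and % inhibition versus untreated control was calculated in four replicates. IC50 was derived by regression of % inhibition against concentration.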

Rhizoctonia solani [29] = assay: Antifungal activity against Rhizoctonia solani assessed as inhibition of spore germination at 0.5% after 24 hr by compound microscopy
Outline: (§3)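 R. solani grown 3 days at 25±2°C in aqueous PDA, rinsed three times with distilled water, then held 2 days to induce spores. Suspension set to about 10^6 cfu/mL by hemacytometer and spread on a thin PDA layer on slides. Watch glass held extract/oil (0.10–1.00% v/v) or sterile water control. Moist sealed chamber, 24 h, 25±2°C; encysted spores counted at x100; % inhibition versus control.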

Alternaria solani [30] = assay: Antifungal activity against Alternaria solani assessed as mycelial growth inhibition after 96 hr by agar overlay method; outline: as §1
Alternaria solani [31] = assay: Antifungal activity against Alternaria solani assessed as mycelial growth inhibition at 1% after 96 hr by agar overlay method; outline: as §1
Rhizoctonia solani [32] = assay: Antifungal activity against Rhizoctonia solani assessed as inhibition of spore germination at 0.25% after 24 hr by compound microscopy; outline: as §3
Curvularia [33] = assay: Antifungal activity against Curvularia sp. assessed as inhibition of spore germination at 0.10% after 24 hr by compound microscopy
Curvularia [34] = assay: Antifungal activity against Curvularia sp. assessed as inhibition of spore germination at 0.5% after 24 hr by compound microscopy
Rhizoctonia solani [35] = assay: Antifungal activity against Rhizoctonia solani assessed as inhibition of spore germination at 1% after 24 hr by compound microscopy; outline: as §3
Aspergillus flavus [36] = assay: Antifungal activity against Aspergillus flavus assessed as inhibition of spore germination at 0.25% after 24 hr by compound microscopy
Aspergillus niger [37] = assay: Antifungal activity against Aspergillus niger assessed as inhibition of spore germination at 0.5% after 24 hr by compound microscopy
Curvularia [38] = assay: Antifungal activity against Curvularia sp. assessed as inhibition of spore germination at 1% after 24 hr by compound microscopy
Bipolaris oryzae [39] = assay: Antifungal activity against Bipolaris oryzae assessed as mycelial growth inhibition at 1% after 96 hr by agar overlay method; outline: as §1
Aspergillus niger [40] = assay: Antifungal activity against Aspergillus niger assessed as mycelial growth inhibition after 96 hr by agar overlay method; outline: as §1
Bipolaris oryzae [41] = assay: Antifungal activity against Bipolaris oryzae at 1%
Bipolaris oryzae [42] = assay: Antifungal activity against Bipolaris oryzae at 0.25%
Aspergillus flavus [43] = assay: Antifungal activity against Aspergillus flavus at 1%
Alternaria solani [44] = assay: Antifungal activity against Alternaria solani at 0.25%
Nigrospora [45] = assay: Antifungal activity against Nigrospora sp. at 1%
Curvularia [46] = assay: Antifungal activity against Curvularia sp. at 0.25%
Fusarium verticillioides [47] = assay: Antifungal activity against Fusarium verticillioides at 1%
Nigrospora [48] = assay: Antifungal activity against Nigrospora sp. at 0.25%
Aspergillus flavus [49] = assay: Antifungal activity against Aspergillus flavus at 0.25%
Aspergillus niger [50] = assay: Antifungal activity against Aspergillus niger at 0.25%
Curvularia [51] = assay: Antifungal activity against Curvularia sp. at 1%
Rhizoctonia solani [52] = assay: Antifungal activity against Rhizoctonia solani at 0.25%
Rhizoctonia solani [53] = assay: Antifungal activity against Rhizoctonia solani at 1%
Fusarium verticillioides [54] = assay: Antifungal activity against Fusarium verticillioides at 0.25%
Alternaria solani [55] = assay: Antifungal activity against Alternaria solani at 1%
Aspergillus niger [56] = assay: Antifungal activity against Aspergillus niger at 1%
Colletotrichum = assay: Antifungal activity against Colletotrichum sp. at 1%

O=C1C2CC=CCC2C(=O)N1SC(Cl)(Cl)Cl (stereo unspecified) [CAPTAN]
growth inhibition (GI) (Aspergillus niger [1]): 100% | growth inhibition (GI) (Aspergillus flavus [2]): 8.13% | growth inhibition (GI) (Nigrospora [3]): 6.97% | growth inhibition (GI) (Aspergillus niger [4]): 100% | growth inhibition (GI) (Fusarium verticillioides [5]): 100% | growth inhibition (GI) (Bipolaris oryzae [6]): 1.11% | growth inhibition (GI) (Alternaria solani [7]): 100% | growth inhibition (GI) (Fusarium verticillioides [8]): 23.39% | growth inhibition (GI) (Aspergillus flavus [9]): 100% | growth inhibition (GI) (Fusarium verticillioides [10]): 12.28% | growth inhibition (GI) (Aspergillus niger [11]): 100% | growth inhibition (GI) (Aspergillus flavus [12]): 100% | growth inhibition (GI) (Rhizoctonia solani [13]): 17.06% | growth inhibition (GI) (Curvularia [14]): 8.45% | growth inhibition (GI) (Fusarium verticillioides [15]): 100% | growth inhibition (GI) (Alternaria solani [16]): 100% | growth inhibition (GI) (Rhizoctonia solani [17]): 100% | growth inhibition (GI) (Aspergillus flavus [18]): 18.02% | growth inhibition (GI) (Aspergillus flavus [19]): 100% | growth inhibition (GI) (Alternaria solani [20]): 100% | growth inhibition (GI) (Curvularia [21]): 100% | growth inhibition (GI) (Curvularia [22]): 9.15% | growth inhibition (GI) (Fusarium verticillioides [23]): 100% | growth inhibition (GI) (Aspergillus niger [24]): 13.95% | growth inhibition (GI) (Nigrospora [25]): 2.82% | growth inhibition (GI) (Fusarium verticillioides [26]): 100% | growth inhibition (GI) (Alternaria solani [27]): 100% | growth inhibition (GI) (Rhizoctonia solani [28]): 13.78% | growth inhibition (GI) (Rhizoctonia solani [29]): 100% | growth inhibition (GI) (Alternaria solani [30]): 4.6% | growth inhibition (GI) (Alternaria solani [31]): 2.63% | growth inhibition (GI) (Rhizoctonia solani [32]): 100% | growth inhibition (GI) (Curvularia [33]): 100% | growth inhibition (GI) (Curvularia [34]): 100% | growth inhibition (GI) (Rhizoctonia solani [35]): 100% | growth inhibition (GI) (Aspergillus flavus [36]): 100% | growth inhibition (GI) (Aspergillus niger [37]): 100% | growth inhibition (GI) (Curvularia [38]): 100% | growth inhibition (GI) (Bipolaris oryzae [39]): 21.1% | growth inhibition (GI) (Aspergillus niger [40]): 4.06%

C=CCc1ccc(O)c(OC)c1 [EUGENOL]
growth inhibition (GI) (Aspergillus niger [1]): 100% | inhibition (INH) (Bipolaris oryzae [41]): 100% | inhibition (INH) (Bipolaris oryzae [42]): 86.98% | growth inhibition (GI) (Aspergillus niger [4]): 37.59% | inhibition (INH) (Aspergillus flavus [43]): 100% | growth inhibition (GI) (Fusarium verticillioides [5]): 21.88% | growth inhibition (GI) (Alternaria solani [7]): 100% | inhibition (INH) (Alternaria solani [44]): 100% | growth inhibition (GI) (Aspergillus flavus [9]): 100% | growth inhibition (GI) (Aspergillus niger [11]): 65.6% | growth inhibition (GI) (Aspergillus flavus [12]): 100% | inhibition (INH) (Nigrospora [45]): 98.23% | inhibition (INH) (Curvularia [46]): 50.04% | growth inhibition (GI) (Fusarium verticillioides [15]): 100% | growth inhibition (GI) (Alternaria solani [16]): 24.16% | growth inhibition (GI) (Rhizoctonia solani [17]): 93.53% | growth inhibition (GI) (Aspergillus flavus [19]): 54% | inhibition (INH) (Fusarium verticillioides [47]): 100% | growth inhibition (GI) (Alternaria solani [20]): 14.41% | growth inhibition (GI) (Curvularia [21]): 85.39% | inhibition (INH) (Nigrospora [48]): 50.04% | inhibition (INH) (Aspergillus flavus [49]): 44.22% | growth inhibition (GI) (Fusarium verticillioides [23]): 74.11% | inhibition (INH) (Aspergillus niger [50]): 70.58% | inhibition (INH) (Curvularia [51]): 97.04% | growth inhibition (GI) (Fusarium verticillioides [26]): 100% | inhibition (INH) (Rhizoctonia solani [52]): 100% | inhibition (INH) (Rhizoctonia solani [53]): 100% | growth inhibition (GI) (Alternaria solani [27]): 65.68% | growth inhibition (GI) (Rhizoctonia solani [29]): 100% | inhibition (INH) (Fusarium verticillioides [54]): 100% | inhibition (INH) (Alternaria solani [55]): 100% | growth inhibition (GI) (Rhizoctonia solani [32]): 100% | growth inhibition (GI) (Curvularia [33]): 44.94% | inhibition (INH) (Aspergillus niger [56]): 100% | growth inhibition (GI) (Curvularia [34]): 100% | growth inhibition (GI) (Rhizoctonia solani [35]): 100% | growth inhibition (GI) (Aspergillus flavus [36]): 65.6% | growth inhibition (GI) (Aspergillus niger [37]): 100% | inhibition (INH) (Colletotrichum): 100% | growth inhibition (GI) (Curvularia [38]): 100%
